Laboratory results from PubChem BioAssay AID504383 (The Scripps Research Institute Molecular Screening Center, 2011).
Among all 2,500 compounds or so, about 1,200 (48%) were called active. The set was probably picked from earlier hits. The list shows a part of the results. Values without a mark were called inactive.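 The calls were made as follows: active = mean activation above the low control average plus 3 SD, as set in the primary screen (cut at about 12% in these data); inactive = the rest.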

molecular target: Troponin I, cardiac muscle (Homo sapiens) + Troponin T, cardiac muscle (Homo sapiens) + Troponin C, slow skeletal and cardiac muscles (Homo sapiens) (UniProt P19429+P45379+P63316); test: calcium sensitizers of cardiac thin filaments – biochemical, IANBD-TnC fluorescence, triplicate, confirmation (AID 504383); conditions: IANBD-labeled cardiac RTF, Ca2+ sensitivity fluorescence; at 7.2 µM; stronger effect = higher value; scaled from EC20 to saturating calcium; tested at EC20 calcium, 0.472 mM;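 also: 0% = DMSO at 0.472 mM calcium and 100% = DMSO at 2.9 mM calcium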
Method in brief: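 material = labelled regulated thin filaments | probe or stimulus = Ca2+ 0.472 mM, EC20 level | dosing = single nominal compound dose of 7.2 µM | schedule = 15 min at 25 °C | signal = fluorescence intensity of labelled filaments | evaluation = fluorescence gain scaled between EC20 and EC100 calcium controls | benchmarks = low control EC20 calcium, high control EC100 calcium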

Row | SMILES | activation
1 | Oc1ccc2ccccc2c1C=NCc1cn2ccsc2n1 | 3.76%
2 | COc1cc(/C=C2\Oc3cc(O)ccc3C2=O)ccc1O | -0.13%
3 | COc1ccc(C2C(C#N)=C(N)N(c3cccnc3)C3=C2C(=O)CCC3)cc1Cn1cc([N+](=O)[O-])cn1 (configuration not stated) | 18.5% (active)
4 | c1ccc(CCC2=NCCn3cccc32)cc1 | 15.8% (active)
5 | O=C(O)CCNc1cc(N2CCN(C(=O)c3ccco3)CC2)c2noc3c2c1C(=O)c1ccccc1-3 | 3.54%
6 | C=CCNC(=O)c1cccc2c1C(=O)c1ccc(N3CCCC3)cc1S2(=O)=O | 6.98%
7 | COc1cccc(CNC(=O)CN(C)S(=O)(=O)c2ccc3c(c2)c(=O)n(C)c(=O)n3C)c1 | 11.5%
8 | CCN1C(=O)/C(=C/C=C2/SCCN2C)SC1=S | 42.9% (active)
9 | Cc1ccc(S(=O)(=O)Nc2ccccc2N(C)S(=O)(=O)c2ccc(C)cc2)cc1 | 9.04%
10 | N#C/C(=C\c1ccc(Sc2ccc(Cl)cc2)o1)c1nc2ccccc2[nH]1 | 7.23%
11 | CCCS(=O)(=O)N1CCC(C(=O)NCCCN2CCC(Cc3ccccc3)CC2)CC1 | 6.98%
12 | CCC(C)n1ncn(-c2ccc(N3CCN(c4ccc(OCC5COC(Cn6cncn6)(c6ccc(Cl)cc6Cl)O5)cc4)CC3)cc2)c1=O (configuration not stated) | 390% (active)
13 | COc1ccc(-c2c(C#N)c(N)nc3sc(C(=O)c4ccccc4)c(N)c23)cc1 | -1.46%
14 | CCOC(=O)Cc1csc(CC(N)=O)n1 | 4.59%
15 | CN1C=CC2=C(C#N)C(N)C(C#N)(C#N)[C@H](c3ccccc3)[C@H]2C1 (some centres not stated) | 6.1%
16 | CCCCNc1c2c3c(cccc3n(C)c1=O)C(=O)c1ccccc1-2 | 2.63%
17 | CCOc1ccc2nc3cc(NCc4ccc(OC)cc4)ccc3c(N)c2c1 | 4.24%
18 | CCOC(=O)Nc1ccc(NCc2ccc(F)cc2)nc1N | 5.72%
19 | CC1CC1c1ccc(/C=C(\C#N)C(=O)Nc2cccc(Cl)c2Cl)o1 (configuration not stated) | 22.5% (active)

Row | SMILES | activation
20 | Cc1ccc(-c2ccc(OC(=O)c3ccc(=O)[nH]c3)c(C)c2)cc1 | 28.2% (active)
21 | COc1ccccc1N=Cc1c(C)c(C#N)c2[nH]c3ccccc3n2c1=O | 1.91%
22 | COc1ccc(-n2c(C)cc(/C=C3\SC(=S)NC3=O)c2C)cc1 | 8.15%
23 | CCOC(=O)CN1C(=O)N[C@@H](c2cccc(C(F)(F)F)c2)C(C(=O)OC)=C1C | 1.28%
24 | CCOC(=O)c1sc(N)c(C#N)c1COC(=O)CNC(=O)c1cc(OC)c(OC)c(OC)c1 | 67.4% (active)
25 | COc1ccccc1-c1nnc(SCC(=O)Nc2ccc3[nH]c(=O)[nH]c3c2)n1N | 6.5%
26 | Cc1ccc(/C=C/C(=O)N2CCN(S(=O)(=O)c3ccc(C)c(C)c3)CC2)o1 | 17.9% (active)
27 | O=C(Nc1ccccc1)C1CC2CCCC(C1)C2=O (configuration not stated) | 8.65%
28 | COc1c(O)cccc1-c1nnn(CCC(=O)OCC(=O)c2ccccc2)n1 | 53.4% (active)
29 | N#C/C(=C\N1CCN(Cc2ccc3c(c2)OCO3)CC1)c1nc2ccccc2s1 | 17.4% (active)
30 | C[C@H](CO)N1C[C@H](C)[C@@H](CN(C)Cc2ccc(Oc3ccccc3)cc2)Oc2c(NC(=O)C3CC3)cccc2C1=O | 47.7% (active)
31 | C/C(=C\C=C(C#N)C#N)c1cc(C#N)c(N)o1 | 16.3% (active)
32 | C#CCSc1nc2[nH]ncc2c(=O)[nH]1 | 5.4%
33 | COc1ccc2nc3ccccc3nc2c1NC(=O)c1ccc(Br)cc1 | 139% (active)
34 | Cc1ccnc(N/C=C(\C#N)c2nc(-c3cccc(Br)c3)cs2)c1 | 27.5% (active)
35 | O=C(NCC1CC1)c1cccc2c1C(=O)c1ccc(N3CCCC3)cc1S2(=O)=O | 183% (active)
36 | CC(C)(CO)NCC#Cc1ccccc1 | 5.16%
37 | CC(=O)N1CCc2c(sc(NC(=O)C3CCCN3S(=O)(=O)c3cccs3)c2C(N)=O)C1 (configuration not stated) | 39.1% (active)
38 | CCCn1c(CN2CCN(C(=O)OCC)CC2)nc2cc(NC(=O)CC)ccc21 | 8.96%

Row | SMILES | activation
39 | CCCOc1cc(N(CC)CC)ccc1/C=C(/C#N)c1nc2ccc(C)cc2[nH]1 | 30.9% (active)
40 | COc1ccc(CNc2oc(COc3ccccc3)nc2C#N)cc1 | 62.4% (active)
41 | CC(C)C(C(=O)O)N1C(=O)/C(=C/c2cccn2C)SC1=S (configuration not stated) | 21.6% (active)
42 | CCSc1cc(N2CCCC2)nc(-c2ccc(Cl)cc2)n1 | 6.74%
43 | O=C(O)c1ccccc1-c1ccc(/C=C2\SC(=O)N(c3ccccc3)C2=O)o1 | 9.01%
44 | O=C(NCc1ccco1)c1cccc2c1C(=O)c1ccc(N3CCCC3)cc1S2(=O)=O | 7.33%
45 | CC(=O)NN1C(=O)/C(=C\c2ccc(O)cc2)SC1=S | 12.5% (active)
46 | CCN(CC)c1ccc(/C=C(\C#N)C(=O)NCc2ccccc2)cc1 | 60.6% (active)
47 | Cc1cccc(/C=N/n2c(-c3ccncc3)n[nH]c2=S)c1 | 39.4% (active)
48 | CCN(CC)C1=CC2=CC(=C(C#N)C#N)CCC2CC1 (configuration not stated) | 1.65%
49 | CCOC(=O)c1cc2n(c1N)-c1ccccc1C2=O | 71.8% (active)
50 | O=C(NC1CCCCC1)c1cccc2c1C(=O)c1ccc(N3CCCC3)cc1S2(=O)=O | 87.8% (active)
51 | COc1c(Cl)ccc(Cl)c1C(=O)NCc1ccco1 | 8.15%
52 | CCOC(=O)C(C#N)C(c1cccnc1)c1c(C)[nH][nH]c1=O (configuration not stated) | 5.64%
53 | CCN(CC)CC(C(=O)N(CC)CC)P(=O)(c1ccccc1)c1ccccc1 (configuration not stated) | 6.63%
54 | COc1ccc(OC)c(C2C3CN(C(C)C)CC=C3C(C#N)=C(N)C2(C#N)C#N)c1 (configuration not stated) | 17.8% (active)
55 | CCOC(=O)C1C(=O)C=C(/C=C/c2ccc(N(C)C)cc2)CC1c1ccccc1 (configuration not stated) | 5.48%
56 | CC(C)(C)NCc1cc(Cl)ccc1OCc1cccs1 | 47% (active)
57 | Cn1c(=O)c2cc(NCc3ccccc3)nnc2n(C)c1=O | 13.9% (active)
